B1: Osa-1-4 twister ribozyme (parent)
chain: CCGCCUAACACUGCCAAUGCCGGUCCCAAGCCCGGAUAAAAGUGGAGGGGGCGG

Variants of: B1
Assay: self-cleavage, relative activity (ratio to wild type); higher = more cleavage; co-transcriptional
Outline: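 A DNA template encoding a 54-nucleotide twister ribozyme from Oryza sativa was made so that each of the 48 positions downstream of the cleavage site carried 97 % wild-type base and 1 % of each other base. Transcription in vitro ran for 2 h at 37 °C, during which the ribozyme could cleave itself. Reverse transcription used a template-switching oligonucleotide, and the products were PCR-amplified and deep-sequenced. Each read was scored as cleaved or uncleaved by whether upstream sequence was present, and relative activity is the fraction cleaved normalised to wild type.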
In the case of C31U C33A, the self-cleavage is reported as 0.08.
For C31U C33U, the self-cleavage was 0.31.
In the case of C31U C33G, the self-cleavage is reported as 0.06.
In the case of C32A G50U, the self-cleavage is reported as 0.08.
With C32A G50C the self-cleavage was 0.07.
For C32A G50A, the self-cleavage was 0.05.
Work on C31A C33U yielded a self-cleavage of 0.03.
Work on C31A C33G yielded a self-cleavage of 0.02.
In the case of C31A C33A, the self-cleavage is reported as 0.05.
With C32A U12C the self-cleavage was 0.04.
C32A U12A showed a self-cleavage of 0.07.
For C32A U12G, the self-cleavage was 0.06.
In the case of C32A G44A, the self-cleavage is reported as 0.06.
For C32A G44U, the self-cleavage was 0.08.
In the case of C32A G44C, the self-cleavage is reported as 0.07.
C31U G34C gave a self-cleavage of 0.24.
In the case of C31U G34U, the self-cleavage is reported as 0.56.
With C31U G34A the self-cleavage was 0.42.
Work on C31A G48A yielded a self-cleavage of 0.02.
For C31A G48U, the self-cleavage was 0.01.
In the case of C31A G48C, the self-cleavage is reported as 0.02.
For C32A G53A, the self-cleavage was 0.08.
Work on C32A G53U yielded a self-cleavage of 0.05.
Work on C32A G53C yielded a self-cleavage of 0.02.
C31A C52A showed a self-cleavage of 0.05.
C31A C52G gave a self-cleavage of 0.05.
In the case of C31A C52U, the self-cleavage is reported as 0.05.
Variant C31U G35A has a self-cleavage of 0.87.
For C31U G35U, the self-cleavage was 0.85.
Variant C31U G35C has a self-cleavage of 0.14.
With C32A G34A the self-cleavage was 0.06.
With C32A G34C the self-cleavage was 0.08.
With C32A G34U the self-cleavage was 0.05.
C32A G49C gave a self-cleavage of 0.03.
C32A G49A gave a self-cleavage of 0.04.
With C32A G49U the self-cleavage was 0.04.
For C31U G44C, the self-cleavage was 0.62.
C31U G44A gave a self-cleavage of 0.29.
C31U G44U showed a self-cleavage of 0.51.
Work on C31G U43G yielded a self-cleavage of 0.09.
In the case of C31G U43A, the self-cleavage is reported as 0.1.
C31G U43C showed a self-cleavage of 0.06.
Variant C32A G42U has a self-cleavage of 0.02.
With C32A G42C the self-cleavage was 0.06.
Variant C32A G42A has a self-cleavage of 0.06.
C31U C32U gave a self-cleavage of 0.09.
Work on C31U C32G yielded a self-cleavage of 0.08.
For C31U C32A, the self-cleavage was 0.05.
Variant C31G G42A has a self-cleavage of 0.1.
For C31G G42U, the self-cleavage was 0.02.
In the case of C31G G42C, the self-cleavage is reported as 0.05.
G30U U18A showed a self-cleavage of 0.03.
For G30U U18G, the self-cleavage was 0.04.
G30U U18C gave a self-cleavage of 0.04.
In the case of C31A C9G, the self-cleavage is reported as 0.04.
For C31A C9U, the self-cleavage was 0.03.
In the case of C31A C9A, the self-cleavage is reported as 0.02.
C32A G45A gave a self-cleavage of 0.04.
In the case of C32A G45U, the self-cleavage is reported as 0.03.
For C32A G45C, the self-cleavage was 0.02.
With C31A G19A the self-cleavage was 0.04.
C31A G19U showed a self-cleavage of 0.02.
Variant C31A G19C has a self-cleavage of 0.02.
Work on C31A U37G yielded a self-cleavage of 0.05.
C31A U37C showed a self-cleavage of 0.04.
With C31A U37A the self-cleavage was 0.03.
Work on C31A yielded a self-cleavage of 0.04.
Work on C31U yielded a self-cleavage of 0.97.
In the case of C31G, the self-cleavage is reported as 0.11.
In the case of C32A G35U, the self-cleavage is reported as 0.07.
With C32A G35A the self-cleavage was 0.06.
With C32A G35C the self-cleavage was 0.05.
With C32A G19C the self-cleavage was 0.02.
Work on C32A G19A yielded a self-cleavage of 0.07.
In the case of C32A G19U, the self-cleavage is reported as 0.04.
C31U G19A showed a self-cleavage of 0.14.
C31U G19C showed a self-cleavage of 0.06.
C31U G19U showed a self-cleavage of 0.05.
C31G U24C gave a self-cleavage of 0.03.
C31G U24A gave a self-cleavage of 0.04.
Work on C31G U24G yielded a self-cleavage of 0.02.
C31A U24G gave a self-cleavage of 0.01.
Variant C31A U24A has a self-cleavage of 0.02.
